Source: ChEMBL document CHEMBL1122721, “Synthesis and antiarrhythmic activity of new 1-[1-[2-[3-(alkylamino)-2-hydroxypropoxy]phenyl]vinyl]-1 H-imidazoles and related compounds” (J Med Chem, 1984)

Columns and labels:
[1] = biological target: Adrenergic receptor beta (Cavia porcellus); test: Beta adrenergic receptor blocking activity measured by the inotropic effect was determined 1 hr after pretreament of the right atria in guinea pig
[2] = biological target: Adrenergic receptor beta (Cavia porcellus); test: Beta adrenergic receptor blocking activity measured by the chronotropic effect was determined 1 hr after pretreatment of the right atria in guinea pig
Cavia porcellus [3] = species on record: Cavia porcellus; test: Maximal follow rate showing the contractile frequencies of atria to electrical stimulation 10 min after incubation with right atria of guinea pig.; format: functional
How it was run: (§1)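 Isolated right atria driven by electrical stimulation (Dawes' method). Maximal follow rate, the highest contractile frequency the atria follow, measured as an index of refractory period 10 min after incubation with compound.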

Mus musculus [4] = test: Compound was evaluated for ventricular tachycardia activity in intravenously administered mice, 3 min before aconitine infusion, at a dose of 3 mg/kg; S=significant antiarrhythmic effect; format: functional, organism-based; design: dose 3 mg/kg; conditions: Heart
How it was run: (§2)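 Aconitine arrhythmia model in pentobarbital-anesthetized male mice (20-35 g). Test compound was given iv 3 min or po 30 min before continuous tail-vein infusion of aconitine (0.685 µg/min). Lead II ECG recorded; onset times of ventricular extrasystole (VES) and ventricular tachycardia (VT) were measured.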

[5] = Lethal dose in mice (LD50) (following i.v. dosing); conditions: mouse, in vivo, iv
Mus musculus [6] = test: Compound was evaluated for ventricular extrasystole activity, 3 min before aconitine infusion, at a dose of 3 mg/kg, intravenously administered in mice; S=significant antiarrhythmic effect; format: functional, organism-based; design: dose 3 mg/kg; conditions: Heart
How it was run: as §2

Mus musculus [7] = test: Compound was evaluated for ventricular tachycardia activity in intravenously administered mice, 3 min before aconitine infusion, at a dose of 10 mg/kg; S=significant antiarrhythmic effect; format: functional, organism-based; design: dose 10 mg/kg; conditions: Heart
How it was run: as §2

Mus musculus [8] = test: Compound was evaluated for ventricular extrasystole, 30 min before aconitine infusion, at a dose of 30 mg/kg, perorally administered in mice; S=significant antiarrhythmic effect; format: functional, organism-based; design: dose 30 mg/kg; conditions: Heart
How it was run: as §2

Canis familiaris [9] = test: Effect on ischemic arrhythmias was studied in dogs. 3 mg/kg was injected intravenously and percent sinus beats before compound administration, was reported.; format: functional, Canis lupus familiaris; conditions: route intravenous
How it was run: (§3)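 Conscious dogs with ischemic ventricular arrhythmias persisting for 24 h after a glass bead was inserted into a coronary artery. Compound was given iv or orally. Lead II ECG recorded continuously by telemetry. Percent sinus beats taken before and after dosing, plus duration of effect (min).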

Canis familiaris [10] = test: Effect on ischemic arrhythmias was studied in dogs. 3 mg/kg was injected intravenously and percent sinus beats after compound administration, was reported.; format: functional, Canis lupus familiaris; conditions: route intravenous
How it was run: as §3

Canis familiaris [11] = species on record: Canis familiaris; test: Duration of ischemic arrhythmias in dogs determined in minutes.
Mus musculus [12] = test: Compound was evaluated for ventricular extrasystole activity, 3 min before aconitine infusion, at a dose of 10 mg/kg, intravenously administered in mice; S=significant antiarrhythmic effect; format: functional, organism-based; design: dose 10 mg/kg; conditions: Heart
How it was run: as §2

Mus musculus [13] = test: Compound was evaluated for ventricular tachycardia activity in perorally administered mice, 30 min before aconitine infusion, at a dose of 30 mg/kg; S=significant antiarrhythmic effect; format: functional, organism-based; design: dose 30 mg/kg; conditions: Heart
How it was run: as §2

Canis familiaris [14] = test: Effect on ischemic arrhythmias was studied in dogs, by glass bead method. 60 mg/kg was administered perorally and percent sinus beats before compound administration, was reported.; format: functional, Canis lupus familiaris; conditions: route oral
How it was run: as §3

Cavia porcellus [15] = species on record: Cavia porcellus; test: Effect on maximal follow rate showing the contractile frequencies of atria to electrical stimulation 10 min after incubating compound with right atria of guinea pig; format: functional
How it was run: as §1

Canis familiaris [16] = test: Effect on ischemic arrhythmias was studied in dogs, by glass bead method. 60 mg/kg was administered perorally and percent sinus beats after compound administration, was reported.; format: functional, Canis lupus familiaris; conditions: route oral
How it was run: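 Conscious dogs; ventricular arrhythmias induced by inserting a glass bead into a coronary artery, with marked arrhythmias persisting for 24 h. Compound given orally. Lead II ECG recorded continuously by telemetry. Percent sinus beats measured before and after dosing, and duration of effect in min recorded.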

Mus musculus [17] = test: Compound was evaluated for ventricular tachycardia activity in perorally administered mice, 30 min before aconitine infusion, at a dose of 10 mg/kg; S=significant antiarrhythmic effect; format: functional, organism-based; design: dose 10 mg/kg; conditions: Heart
How it was run: as §2

Mus musculus [18] = test: Compound was evaluated for ventricular extrasystole, 30 min before aconitine infusion, at a dose of 10 mg/kg, perorally administered in mice; S=significant antiarrhythmic effect; format: functional, organism-based; design: dose 10 mg/kg; conditions: Heart
How it was run: as §2

SMILES	pA2 [1]	pA2 [2]	Decrease (Cavia porcellus [3])	also measured
CC(C)NCC(O)COc1ccccc1Cn1cccn1 (stereo not drawn)	7.54	7.42	28.7%	
C=C(c1c(C)c(C)cc(Cl)c1OCC(O)CNC(C)(C)C)n1ccnc1 (stereo not drawn)	6.21	6.18	31.9%	Activity (Mus musculus [4]): Anti-arrhythmic; LD50 [5]: 18.8 mg/kg; Activity (Mus musculus [6]): Anti-arrhythmic
C/C=C(\c1ccccc1OCC(O)CNC(C)C)n1ccnc1 (stereo not drawn)	6.76	6.52	18.6%	
C=C(c1c(C)ccc(C)c1OCC(O)CNC(C)C)n1ccnc1 (stereo not drawn)	6.43	6.23	35.7%	Activity (Mus musculus [4]): Anti-arrhythmic; LD50 [5]: 30.7 mg/kg; Activity (Mus musculus [6]): Anti-arrhythmic
C=C(c1cc(Cl)c(Cl)cc1OCC(O)CNC(C)C)n1ccnc1 (stereo not drawn)	6.23	6.64	23.8%	
C=C(c1ccc(Cl)cc1OCC(O)CNC)n1ccnc1 (stereo not drawn)	6.21	6.19	17.8%	
C=C(c1ccccc1OCC(O)CNC(C)(C)C)n1cccn1 (stereo not drawn)	8.01	8.1		Activity (Mus musculus [7]): Anti-arrhythmic
C=C(c1cc(Cl)cc(C)c1OCC(O)CNC(C)(C)C)n1ccnc1 (stereo not drawn)	5.04	5.49	27.3%	
CC(C)=C(c1cc(Cl)ccc1OCC(O)CNC(C)C)n1ccnc1 (stereo not drawn)	5.19	4.9	21.6%	
C=C(c1ccccc1OCC(O)CNC(C)C)n1cccn1 (stereo not drawn)	7.75	7.44	21.6%	
CC(C)NCC(O)COc1ccccc1Cn1ccnc1 (stereo not drawn)	6.66	6.69	14.2%	
C=C(c1ccccc1OCC(O)CNC(C)C)n1cnc2ccccc21 (stereo not drawn)	6.46	6.67	16.8%	
C=C(c1ccccc1OCC(O)CN1CCCC1)n1ccnc1 (stereo not drawn)	6.15	6.13	16.7%	
C=C(c1cc(Cl)ccc1OCC(O)CNC(C)C)n1ccnc1 (stereo not drawn)	6.41	6.3	27.1%	
C=C(c1cc(C)cc(C)c1OCC(O)CNC(C)(C)C)n1ccnc1 (stereo not drawn)	6.58	5.55	31.8%	Activity (Mus musculus [4]): Anti-arrhythmic; LD50 [5]: 15.9 mg/kg; Activity (Mus musculus [6]): Anti-arrhythmic
C=C(c1ccccc1OCC(O)CNC(C)C)n1ccc(=O)cc1 (stereo not drawn)	6.19	6.2	13%	
C=C(c1cc(Cl)cc(Cl)c1OCC(O)CNC(C)C)n1ccnc1 (stereo not drawn)	6.64	6.5	27.5%	
C=C(c1ccccc1OCC(O)CNC(C)C)n1cnc(C(=O)OCC)c1C (stereo not drawn)	6.37	6.15		
C=C(c1cc(Cl)cc(C)c1OCC(O)CNC(C)C)n1ccnc1 (stereo not drawn)	5.93	5.22	37.9%	Activity (Mus musculus [4]): Anti-arrhythmic; LD50 [5]: 48.8 mg/kg; Activity (Mus musculus [6]): Anti-arrhythmic
C=C(c1cc(Cl)ccc1OCC(O)CNC(C)C)n1cccn1 (stereo not drawn)	6.74	6.76	14.3%	
C=C(c1ccccc1OCC(O)CNC(C)(C)C)n1ccnc1C (stereo not drawn)	6.97	6.97	27.1%	
CC(C)NCC(O)COc1ccccc1C(C)n1ccnc1 (stereo not drawn)	6.83	6.9	15.6%	
C=C(c1c(C)ccc(C)c1OCC(O)CNC(C)(C)C)n1ccnc1 (stereo not drawn)	6.47	6.36	17.1%	

SMILES	pA2 [1]	pA2 [2]	Decrease (Cavia porcellus [3])	also measured
C=C(c1cccc(OC)c1OCC(O)CNC(C)C)n1cnc2ccccc21 (stereo not drawn)	6.41	6.26	22.3%	
C=C(c1ccccc1OCC(O)CNC(C)C)n1cncn1 (stereo not drawn)	6.33	6.12		Activity (Mus musculus [8]): Anti-arrhythmic; Activity (Mus musculus [4]): Anti-arrhythmic; Sinus beats (Canis familiaris [9]): 9.8%; Sinus beats (Canis familiaris [10]): 28.3%; Activity (Mus musculus [6]): Anti-arrhythmic; Duration (Canis familiaris [11]): 15 min
C=C(c1ccccc1OCC(O)CN(C)C)n1ccnc1 (stereo not drawn)	6.12	5.41	30.7%	Activity (Mus musculus [7]): Anti-arrhythmic; Activity (Mus musculus [12]): Anti-arrhythmic; LD50 [5]: 45.4 mg/kg
C=C(c1cccc(C)c1OCC(O)CNC(C)(C)C)n1ccnc1 (stereo not drawn)	5.62	5.81	46.6%	Activity (Mus musculus [8]): Anti-arrhythmic; Activity (Mus musculus [13]): Anti-arrhythmic; Activity (Mus musculus [4]): Anti-arrhythmic; LD50 [5]: 23.1 mg/kg; Activity (Mus musculus [6]): Anti-arrhythmic
CC(C)NCC(O)COc1cccc2ccccc12 (stereo not drawn) [PROPRANOLOL]				Activity (Mus musculus [8]): Anti-arrhythmic; Activity (Mus musculus [7]): Anti-arrhythmic; Sinus beats (Canis familiaris [14]): 12%; Decrease (Cavia porcellus [15]): 33.5%; Sinus beats (Canis familiaris [16]): 51.6%; Activity (Mus musculus [12]): Anti-arrhythmic
C=C(c1c(Cl)cc(Cl)cc1OCC(O)CNC(C)C)n1ccnc1 (stereo not drawn)	6.27	6.44	19.6%	
C=C(c1ccccc1OCC(O)CNC(C)C)n1ccnc1C (stereo not drawn)	6.24	6.24	15%	
C=C(c1ccccc1OCC(O)CNC(C)C)n1c(C)cnc1CC (stereo not drawn)	6.17	5.8	9.1%	
C=C(c1ccccc1OCC(O)CNC(C)(C)C)n1cnc2ccccc21 (stereo not drawn)	7.08	7.29		Activity (Mus musculus [4]): Anti-arrhythmic; Activity (Mus musculus [6]): Anti-arrhythmic
C=C(c1cc(Cl)cc(Cl)c1OCC(O)CNC(C)(C)C)n1ccnc1 (stereo not drawn)	6.51	6.3	27.1%	
C/C=C(\c1ccccc1OCC(O)CNC(C)(C)C)n1ccnc1 (stereo not drawn)	7.3	7.19	14.5%	
C=C(c1cccc(OC)c1OCC(O)CNC(C)(C)C)n1cnc2ccccc21 (stereo not drawn)	7.03	7.03	39.2%	Activity (Mus musculus [4]): Anti-arrhythmic; LD50 [5]: 19.8 mg/kg; Activity (Mus musculus [6]): Anti-arrhythmic
C=C(c1ccccc1OCC(O)CNC(C)(C)C)n1ccnc1 (stereo not drawn)	8.01	7.69	14.1%	
C=C(c1cc(C)cc(C)c1OCC(O)CNC(C)C)n1ccnc1 (stereo not drawn)	6.31	5.55	25.9%	
C=C(c1cccc(Cl)c1OCC(O)CNC(C)C)n1ccnc1 (stereo not drawn)	5.63	5.66	28.2%	
C=C(c1c(Cl)ccc(Cl)c1OCC(O)CNC(C)(C)C)n1ccnc1 (stereo not drawn)	5.41	5.27	26.3%	
C=C(c1c(Cl)ccc(Cl)c1OC[C@H](O)CNC(C)C)n1ccnc1.Cl	5.19	4.46		Activity (Mus musculus [17]): Anti-arrhythmic; Decrease (Cavia porcellus [15]): 39.5%; Activity (Mus musculus [4]): Anti-arrhythmic; Activity (Mus musculus [6]): Anti-arrhythmic
C=C(c1ccccc1OCC(O)CNC(C)C)n1cnc(C)c1 (stereo not drawn)	7.16	7.19		Activity (Mus musculus [4]): Anti-arrhythmic
C=C(c1ccc(Cl)cc1OCC(O)CNC(C)C)n1ccnc1 (stereo not drawn)	5.95	5.86	26.3%	
C=C(c1c(Cl)ccc(Cl)c1OC[C@@H](O)CNC(C)C)n1ccnc1.Cl	5.05	5.08		Activity (Mus musculus [17]): Anti-arrhythmic; Decrease (Cavia porcellus [15]): 40.3%; Activity (Mus musculus [4]): Anti-arrhythmic; Activity (Mus musculus [18]): Anti-arrhythmic; Activity (Mus musculus [12]): Anti-arrhythmic
C=C(c1cccc(OC)c1OCC(O)CNC(C)C)n1ccnc1 (stereo not drawn)	6.99	6.64	29%	
C=C(c1ccccc1OCC(O)CNC(C)C)n1ccnc1 (stereo not drawn)	6.89	6.89	27.1%	
